# High-throughput results as filed in PubChem BioAssay.
# Only some compounds are listed: those with a hit (about 4.5% of all), similar ones and a draw of the others.
# OX1R antag-1: human HCRTR1 antagonism. 330,000 tested, 0.43% active. inhibition, % at 5 µM. O43613. CHO/OX1R cells, Fluo-8 calcium fluorescence, orexin A. AID 434989;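 active = inhibition above its plate's threshold, mean inhibition of all tested compounds on the plate plus 3 SD, cut at about 37% in these data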
# CHO parental Ca: signal in parental CHO cells, OX1R antagonist counter-screen; parental CHO-K1, ATP-induced calcium, Fluo-8 fluorescence; 330,000 tested, 0.63% active; AID 463079; inhibition, % at 5.6 µM;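 active = inhibition above that plate's mean sample inhibition plus 3 SD, cut at about 26% in these data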
#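 Assay system: untransfected parental CHO cell line. Also added: ATP agonist challenge. Dosing: one dose, 5.6 µM nominal. Measured by: Fluo-8 fluorescence. Read-out: % inhibition. Benchmarks: ATP wells versus no-ATP DMSO wells. Repeats: no replicates.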
# GPR7 antag: antagonists of human GPR7 (neuropeptides B/W receptor 1) | P48145 | GPR7-expressing cells, fluorescence antagonist assay | inhibition, % at 4.4 µM | 290,000 tested, 1.1% active | AID 1861; in the data active = inhibition above about 16%, passing the limit was not always enough;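 also: cells stimulated with the agonist NPW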
# Target sequence (P48145 whole entry, looked up): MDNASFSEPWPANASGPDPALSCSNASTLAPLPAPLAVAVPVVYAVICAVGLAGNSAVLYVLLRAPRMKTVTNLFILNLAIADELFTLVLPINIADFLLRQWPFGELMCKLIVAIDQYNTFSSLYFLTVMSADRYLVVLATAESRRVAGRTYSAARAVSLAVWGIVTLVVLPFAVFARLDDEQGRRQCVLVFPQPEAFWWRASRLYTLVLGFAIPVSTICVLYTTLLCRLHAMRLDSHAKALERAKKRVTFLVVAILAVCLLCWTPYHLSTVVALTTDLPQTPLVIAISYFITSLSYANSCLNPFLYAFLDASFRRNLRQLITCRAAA
# TAAR1 antag: human TAAR1 antagonism. inhibition, % at 3 µM. AID 624466. 360,000 tested, 1.5% active. CHO RD-HGA16 TAAR1, Fluo-8 calcium fluorescence, antagonist;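 active = inhibition above a per-plate cutoff, the mean inhibition of test compounds on that plate plus 3 SD, cut at about 49% in these data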
# Target sequence (Q96RJ0 whole entry, looked up): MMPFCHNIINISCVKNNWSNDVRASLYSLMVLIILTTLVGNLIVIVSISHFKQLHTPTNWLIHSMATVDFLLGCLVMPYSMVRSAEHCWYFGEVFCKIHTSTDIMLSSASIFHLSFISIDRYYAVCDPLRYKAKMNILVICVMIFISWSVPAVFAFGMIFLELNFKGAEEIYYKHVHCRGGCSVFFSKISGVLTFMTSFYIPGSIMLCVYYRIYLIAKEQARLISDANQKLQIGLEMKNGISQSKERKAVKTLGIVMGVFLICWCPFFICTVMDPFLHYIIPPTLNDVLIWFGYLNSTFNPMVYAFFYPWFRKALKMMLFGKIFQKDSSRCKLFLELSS
#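 Test system: RD-HGA16 CHO cells with stable hTAAR1 and Gα16 / Probe or stimulus: EC80 β-phenethylamine stimulus / Times: seeding 17-24 h prior, 75-min 37 °C, 30-min RT dye loading / Detection: Fluo-8 calcium-sensitive fluorescence / Read-out basis: % inhibition scaled between DMSO and EC80 PEA controls / Repeats: singlicate, one well per test compound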
# OX1R antag-2: antagonists of human orexin 1 receptor (OX1R) | O43613 | OX1R-expressing cells, FRET antagonist read-out | inhibition, % at 6.6 µM | 330,000 tested, 1.8% active | AID 485270; in the data active = inhibition mostly above about 38%, no sharp cut-off; inactive = mostly below about 40%
# TAAR1 ag: human TAAR1 agonism. CHO RD-HGA16 TAAR1, Fluo-8 calcium fluorescence; vehicle wells 0%, saturating PEA agonist 100%. activation, % at 3 µM. 360,000 tested, 0.99% active;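 active = activation above the mean activation of all test compounds in the run plus 3 SD, cut at about 38% in these data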
#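 Test system: RD-HGA16 (CHO) cells co-expressing Gα16 and hTAAR1 | Doses: Single dose, 3 µM | Schedule: 17-24 h seeding, 75 min 37 °C dye, 30 min RT | Evaluation: % activation from peak over basal fluorescence ratio, DMSO-to-PEA scaled | Technique: Kinetic Fluo-8 calcium fluorescence | Benchmarks: Low control DMSO, high control PEA (EC100)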
# A number is an active result; i = inactive; nt = not tested or not shown.
SMILES,OX1R antag-1,CHO parental Ca,GPR7 antag,TAAR1 antag,OX1R antag-2,TAAR1 ag
COc1ccc(S(=O)(=O)N2CCCC2CNC(=O)c2cccc(OC)c2)cc1 (centres undefined),i,i,nt,i,43,i
O=C(Oc1ccc2c(c1)OCO2)c1ccc(Br)c(S(=O)(=O)N2CCOCC2)c1,i,i,i,50.5,i,i
CCOc1ccc2c(c1)sc(N)[n+]2Cc1cc(C)cc2cccnc12,i,i,35,i,i,i
CN(C)c1ccc(N=Nc2ccc3ncccc3c2)cc1,nt,nt,nt,i,nt,i
Nc1ccc(C(=O)Nc2ccc(OC(F)(F)C(F)F)c(NC(=O)c3ccc(N)cc3)c2)cc1,i,i,i,i,i,i
Cc1ccsc1CN(C)CC(=O)NCC(=O)Nc1ccc(F)c(F)c1F,i,i,nt,i,i,i
CCC(O)(CC)C(=O)N=Nc1c(O)[nH]c2ccccc12,i,i,i,i,i,i
CCOC(=O)CNC(=O)CN1CCC(c2nc3ccccc3[nH]2)CC1,i,i,i,i,i,i
O=C(OCc1ccccc1)c1c(-c2ccccc2)oc2c1C(OCCO)CCC2 (centres undefined),nt,nt,nt,i,nt,i
CN[C@@H](CO)C(=O)NC[C@H]1O[C@@H](n2cnc3c(=O)[nH]c(N)nc32)[C@H](O)[C@@H]1O,nt,nt,nt,i,nt,i
CCOC(=O)N1CCN(CC(=O)Nc2ccc(F)cc2F)CC1,i,28.5,i,i,i,i
Cc1sc2ncnc(N3CCC(C(=O)Nc4nc(-c5ccc(F)cc5)cs4)CC3)c2c1C,i,i,nt,i,i,i
CCOc1ccc(NC(=O)CCC(=O)NNC(=O)Nc2cccc(Cl)c2)cc1,i,i,i,i,i,43
COCCNC(=O)/C(C#N)=C1\N=C(NC(=O)c2ccco2)c2ccccc21,nt,nt,nt,i,nt,i
COc1ccc(-c2cnnc(N/N=C/c3ccc(O)c(O)c3)n2)cc1,i,i,i,i,75,i
NN1C(=O)/C(=C2/Sc3ccccc3N2CCCS(=O)(=O)O)SC1=S,i,i,i,i,37.5,i
Cc1c(Nc2cc(Cl)c3nonc3c2[N+](=O)[O-])c(=O)n(-c2ccccc2)n1C,nt,nt,i,i,nt,i
O=C(COC(=O)c1cc([N+](=O)[O-])ccc1N1CCOCC1)NCc1ccccc1,nt,nt,nt,i,nt,i
CC(C)CC(N)c1csc(NC(=O)Nc2ccccc2Cc2ccccc2)n1 (centres undefined),nt,nt,nt,i,nt,i
CN1C(=O)C2(OCC(CO)([N+](=O)[O-])CO2)c2ccccc21 (centres undefined),i,i,i,i,i,i
COc1ccccc1CN(Cc1cc2cc(C)ccc2[nH]c1=O)Cc1nnnn1Cc1ccco1,i,i,i,i,72,i
COC[C@@H](O)[C@H]1OCc2cc(OC)ccc2[C@@H]1/C=C/c1ccccc1,nt,nt,nt,i,nt,i
Cc1cc(Br)cn2c(Cc3cccc(F)c3)c(C3CCCCC3)nc12,nt,nt,nt,i,nt,i
CCOC(=O)c1csc(NC(=O)CSc2nnnn2-c2ccc(OCC)cc2)n1,nt,nt,i,i,nt,40
O=C(NCCc1ccccc1)c1ccco1,i,i,i,i,i,i
SMILES,OX1R antag-1,CHO parental Ca,GPR7 antag,TAAR1 antag,OX1R antag-2,TAAR1 ag
Cc1ccc(-c2nnc(Nc3ccccc3)c3ccccc23)cc1S(=O)(=O)NCC1CCCO1 (centres undefined),66.2,28.5,i,57.5,i,i
NC1CCN(c2cccc(Cl)n2)CC1,i,i,nt,nt,i,nt
Cc1cccn2c(=O)c3cc(C(=O)NCc4ccco4)c(=N)n(CCOCCO)c3nc12,i,i,i,nt,43.8,nt
CCN1C(=O)CC(C(=O)Nc2ccc(F)cc2)SC1=Nc1ccc2c(c1)OCO2 (centres undefined),i,i,i,52,i,i
CSCCC(NC(=O)c1ccc([N+](=O)[O-])cc1Cl)C(=O)OC(C)C(=O)NCc1ccco1 (centres undefined),i,i,nt,i,49.4,i
C[C@H](CO)N1C[C@H](C)[C@@H](CN(C)C(=O)CN2CCOCC2)Oc2cc(Br)ccc2S1(=O)=O,nt,nt,nt,i,nt,i
CCc1nnc(NC(=O)C2c3ccccc3Oc3ccccc32)s1,i,i,i,i,i,51.2
CNC(=O)c1nnsc1S(=O)(=O)c1ccc(Cl)cc1,nt,nt,26,i,nt,i
CN(C)Cc1c(O)ccc2c(-c3ccccc3)cc(=O)oc12,i,i,i,i,i,i
CC1(C(=O)Nc2cccc3ncccc23)CCN1C(=O)CCc1ccccc1 (centres undefined),nt,nt,nt,i,nt,i
COc1ccccc1CNS(=O)(=O)c1cccc2nsnc12,i,i,i,i,i,i
CCOc1ccc(C(CC(=O)O)NC(=O)c2ccco2)cc1OC (centres undefined),i,i,i,i,i,i
O=C(NCc1cccs1)c1ccc2sc([C@@H]3O[C@H](CO)[C@H](O)[C@H](O)[C@H]3O)nc2c1,nt,nt,nt,i,nt,i
O=C(CCN=C1NS(=O)(=O)c2ccccc21)OCc1nnc(-c2ccc([N+](=O)[O-])cc2)o1,i,i,nt,i,63.1,i
O=C(Nc1ccc(-n2nncc2-c2ccco2)cc1)c1cc2ccccc2oc1=O,i,54,i,nt,i,nt
COc1ccc(CNC(=O)CN2C(=O)c3ccc([N+](=O)[O-])cc3C2=O)cc1,i,i,i,i,76,i
CN(c1ccc(C(=O)NCCc2ccccc2)cc1)S(C)(=O)=O,i,i,i,i,i,40.3
COc1ccc(-c2cc(NC=O)c3ncc(-c4ccc(C(C)=O)cc4)n3c2)cn1,nt,nt,nt,53,nt,i
N#CC(C#N)=C1C=CC=CN1/C(=C\c1ccco1)C(=O)c1ccc(Br)cc1,i,49,i,i,61,i
CC1=C(C(=O)OCC(C)C)C23C(=O)c4ccccc4C2(O1)OC(N)=C3C#N (centres undefined),i,i,i,i,i,i
CN1CCN(C2Cc3ccccc3Sc3cc(C(F)(F)F)ccc32)CC1 (centres undefined),i,i,nt,i,i,51
C[C@@H](NC(=O)[C@@H]1CCCN1C(=O)[C@@H]1CCCN1C(=O)c1cccc(Cl)c1)c1ccccc1,nt,nt,nt,i,nt,i
CCOC(=O)CSc1nc(-c2ccccc2)nc2ccccc12,i,i,i,i,38,i
COc1cccc(/C=N/NC(=O)c2cc3c(OC)ccc(OC)c3[nH]2)c1O,i,i,i,i,47.8,i
CCOc1ccccc1N1CCN(C(=O)c2cc(S(=O)(=O)N3CCCCC3)ccc2C)CC1,i,i,nt,55,i,i
CN(CC(=O)Nc1ccc(F)cc1)CC(=O)N1CCCCCC1,i,i,nt,i,i,i
COC(=O)c1cc(=O)nc(NNC(C)=O)s1,nt,nt,nt,i,nt,i
